Source: PubChem BioAssay AID624467 (The Scripps Research Institute Molecular Screening Center, 2012)
About 3,600 (1%) of roughly 360,000 compounds were called active.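 Rule for the calls: active = activation above the mean activation of all test compounds in the run plus 3 SD (cut at about 38% in these data); inactive = the rest.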 The entries come from a sample that favours actives as a whole.

What follows are compounds tested against Trace amine-associated receptor 1 (Homo sapiens) (UniProt Q96RJ0) (assay: activators of TAAR1 calcium mobilization – Fluo-8 calcium fluorescence, CHO RD-HGA16 cells, primary screen (AID 624467)). Settings: CHO RD-HGA16 TAAR1, Fluo-8 calcium fluorescence; at 3 µM; hits give high values; vehicle wells 0%, saturating PEA agonist 100%.
Method in brief: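 System: CHO-derived RD-HGA16 cells with stable Gα16 and human TAAR1. Times: 17-24 h plating, Fluo-8 75 min 37 °C, 30 min RT. Measured by: calcium-sensitive Fluo-8 signal, excitation 470-495, emission 515-575 nm. Read-out basis: % activation relative to PEA EC100 response. Control set: DMSO and PEA EC100. Repeats: no replicates (n 1).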

Trace amine-associated receptor 1 (Homo sapiens), sequence (Q96RJ0 whole entry, looked up): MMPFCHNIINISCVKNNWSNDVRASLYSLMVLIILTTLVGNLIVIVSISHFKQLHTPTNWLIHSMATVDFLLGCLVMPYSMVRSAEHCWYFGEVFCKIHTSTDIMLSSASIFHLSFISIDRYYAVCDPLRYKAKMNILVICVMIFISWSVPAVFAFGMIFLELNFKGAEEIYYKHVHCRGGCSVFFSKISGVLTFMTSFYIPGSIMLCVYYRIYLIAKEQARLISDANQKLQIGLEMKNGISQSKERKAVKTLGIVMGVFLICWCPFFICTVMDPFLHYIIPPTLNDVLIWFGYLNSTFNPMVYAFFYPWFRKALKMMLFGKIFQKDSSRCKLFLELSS

activation, inactive:
NS(=O)(=O)c1ccc(CNC(=S)NC(=O)c2ccco2)cc1 1.56%
COC(=O)c1ccc2nc(-c3cccc(Br)c3)c(Cc3ccccc3C(F)(F)F)n2c1 4.12%
C[C@@H]1CN([C@@H](C)CO)S(=O)(=O)c2ccc(C#Cc3cccc(F)c3)cc2O[C@H]1CN(C)S(=O)(=O)c1cn(C)cn1 20.9%
O=C(CN1CCSCC1)N/N=C/c1ccc(Cl)cc1 12.7%
O=C(NNC(=O)c1cc(-c2ccccc2Cl)nc2ccccc12)c1csc(N2CCOCC2)n1 2.63%
O=C(Cn1nc(C(=O)O)c2ccccc2c1=O)Nc1ccc(F)cc1 6.51%
COC(=O)c1cc2c(c3c4cc(F)ccc4n(S(=O)(=O)c4ccccc4)c13)C(=O)N(Cc1ccccc1OC)C2 0.14%
CC(=O)c1ccc(S(=O)(=O)NCC2CCN(C(=O)C(=O)c3cccs3)CC2)cc1 6.58%
NC(=O)c1oc2ccccc2c1NC(=O)Cc1ccccc1 10.1%
OC(COc1ccccc1)CN1CCN(c2cccc(Cl)c2)CC1 (stereo not drawn) 4.5%
O=C(O)Cn1cnc2c(NCc3ccccc3)ncnc21 2.25%
COC(=O)[C@H](CC(C)C)NS(=O)(=O)c1c(F)cccc1F 1.29%
CC(C)(C)n1nc(C2CC2)c(Br)c1NC(=O)c1ccccc1F -2.19%
O=C(CSc1nc(-c2ccco2)cc(C(F)(F)F)n1)N1CCc2ccccc2C1 19.4%
O=C(NC1CCCC1)c1cc(-c2ccccc2)on1 2.47%
Cc1cccc(N2CCN(C(=O)c3cnn4c(C(F)F)cc(-c5ccccc5)nc34)CC2)c1C -0.23%
COCCCNC(=S)NC(=O)c1ccc([N+](=O)[O-])cc1 0.22%
O=C(Cn1nnc(-c2ccccc2)n1)N/N=C/c1ccc(-c2ccc(Cl)cc2)o1 -0.07%
COc1ccc(N2C(=O)CC(Nc3ccc(F)cc3)C2=O)c([N+](=O)[O-])c1 (stereo not drawn) 2.14%
O=C(CSCc1ccc(Br)cc1)Nc1ccc(S(=O)(=O)N2CCCCCC2)cc1 23.4%
COc1cc(OC)cc(C(=O)NCC(=O)OCC(=O)NC(C)CCc2ccccc2)c1 (stereo not drawn) 4.34%
COc1ccc(C)cc1NC(=S)N1CCOCC1 0.86%
COCc1nc2ccccc2n1Cc1ccccc1Br 12.1%
COc1ccc2c(c1)C(=O)CC(c1ccccc1)O2 (stereo not drawn) 5.95%
Cc1[nH]c2ccccc2c1CC(=O)Nc1ccc(Nc2cccnc2)c(-c2cccc(Cl)c2)c1 1.11%
CCn1cc(CN2CCCC(CNS(=O)(=O)Cc3ccccc3)C2)cn1 (stereo not drawn) 0.93%
CN1CCCc2nc(-c3ccccc3)ccc21 1.31%
CCN(CC)Cc1nc2sc(C)c(C)c2c(=O)[nH]1 7.06%
COc1cc(/C=C2\SC(=O)NC2=O)ccc1OCc1ccc(Cl)nc1 0.37%
CC1CCCCN1C(=S)NCc1ccccc1 (stereo not drawn) 5.09%
CCCNC(=O)C1(C)CCN(Cc2ccc(Cl)c(Cl)c2)C1 (stereo not drawn) 1.99%
CCO[C@H]1OC(C(=O)N2CCOCC2)=C[C@@H](c2ccc3c(c2)OCO3)[C@@H]1CCCO 5.53%
O=C(NCc1ccccc1)[C@@H]1CCCN1C(=O)[C@@H](NS(=O)(=O)c1ccc(F)cc1F)C1CCCCC1 -0.54%
O=C(O)C1CCN(S(=O)(=O)N2CCOCC2)CC1 7.75%
CC(C)(C)NC(=O)NC(=O)COC(=O)Cc1ccc(Cl)cc1Cl -2.34%
Fc1ccccc1CNC(=S)Nc1ccc(Cl)cc1 5.04%
O=C(NS(=O)(=O)c1cccs1)[C@H]1O[C@@H](n2ccc(=O)[nH]c2=O)[C@H](O)[C@@H]1O 0.38%
c1ccc2c(NC3C4CC5CC(C4)CC3C5)nc(N3CCOCC3)nc2c1 (stereo not drawn) 28.9%
COc1ccc(Nc2ncc(F)c(N3CCOCC3)n2)cc1 6.99%
COc1ccccc1C(c1nnnn1C(C)(C)C)N1CCN(Cc2ccccc2)CC1 (stereo not drawn) 7.42%
CCCc1c(-c2ccccc2F)ncn1Cc1ccccc1OC 5.04%
Nc1ncnc2c1ncn2[C@@H]1O[C@H](C(=O)N[C@@H](CCc2ccccc2)C(=O)NCC(=O)N2CCOCC2)[C@@H](O)[C@H]1O 0.02%
CC(C)N(Cc1nnc(-c2ccccc2Br)o1)C(=O)c1cc(Cl)nc2ccccc12 4.53%
COc1ccc(CCNC(=O)COC(=O)c2cc(=O)c3ccccc3o2)cc1 17.5%
CC(=O)c1cccc(NC(=O)N2CCCC2C(=O)NCCc2ccccc2)c1 (stereo not drawn) 4.48%
CCC(C)NC(=O)/C=C/c1ccc(S(=O)(=O)NCc2ccco2)cc1 (stereo not drawn) 0.26%
CCc1c(-c2ccc(F)cc2)ncn1Cc1cccc(-c2ccccc2)c1 0.6%
O=C(OCCOc1ccccc1F)c1cc(S(=O)(=O)N2CCOCC2)ccc1F 3.93%
COc1ccc(-n2cc(CNC3CCOCC3)c(-c3cccc(F)c3)n2)cc1 7.84%
CC(=O)N1C[C@@H](CO)[C@@H](N(C)C(=O)C(C)(C)C)C[C@H]1c1ccccc1Br 3.7%
O=S1(=O)c2c(cccc2N2CCCCC2)O[C@H](COCc2ccccc2)CN1C1CC1 -0.15%
CCOc1ccccc1C(=O)N1CCC[C@@H]1C(=O)N1CCC[C@H]1C(=O)NCc1ccccc1 -0.21%
COC(=O)[C@H](CCSC)NC(=O)Nc1ccc(OC)cc1 -1.88%
COc1ccc(NC(=S)Nc2ccc(S(N)(=O)=O)cc2)c(C)c1 5.94%
Cc1ccc(NC(=O)N2c3ccccc3SC2c2ccco2)c(C)c1 (stereo not drawn) 1.34%
CSc1ccc(CCNC(=O)C2CCN(c3nnc(-n4cccc4)s3)CC2)cc1 -0.88%
CCCCNc1cccc2c1S(=O)(=O)N[C@@H](C)CO2 -1.01%
COC(=O)c1c(-c2ccc(OC)cc2)c2c(c3c4ccccc4n(S(=O)(=O)c4ccc(C)cc4)c13)C(=O)N(C)C2 -0.97%
COc1ccc(-c2c(C#Cc3ccccc3)c3ccccc3n2C)cc1 1.86%
CN1C(=O)/C(=N/OC(=O)c2ccccc2Br)c2ccccc21 2.86%
CCN(C(=O)c1ccc(Br)cc1)c1ccccc1 0.89%
OC(c1ccccc1)(c1ccccc1)C1CCN(CCCOc2ccc(-c3ccsc3)cc2)CC1 35.3%
CN(c1cccc(NC(=O)c2ccc(CN3CCc4ccccc4C3)cc2)c1)S(C)(=O)=O 7.79%
C=CCNC(=O)c1sc(SC)cc1-c1ccc(Cl)cc1 4.3%
COC(=O)Cc1csc(Nc2c(C)n(C)n(-c3ccccc3)c2=O)n1 7.82%
COC(=O)Cc1nnn2c1[C@H](C)[C@@H](OC)c1cc(Br)ccc1-2 0.26%
Nc1ccn([C@@H]2O[C@H](C(=O)N[C@H]3CCCCNC3=O)[C@@H](O)[C@H]2O)c(=O)n1 -0.44%
Cc1ccc2cc(C)c(N3CCN(c4ccc(F)cc4)CC3)nc2c1 1.28%
Cc1nc2c(OCc3ccc(Cl)cc3)cccn2c1N(C)Cc1cccs1 0.87%

activation, active:
CCN(CC)CCCC(C)n1c2nc(=O)[nH]c(=O)c-2nc2cc(Cl)ccc21 (stereo not drawn) 244%
CCC(c1nnnn1Cc1ccco1)N(CCc1ccccc1)Cc1cc2cccc(C)c2[nH]c1=O (stereo not drawn) 43.8%
S=C(NCCc1ccccc1)N1CCn2cccc2C1c1ccncc1 (stereo not drawn) 96.1%
CSc1nc(N)c(C#N)c(-c2ccccc2Cl)c1C#N 56.9%
CCCCCC(=O)NC(=S)NNC(=O)c1ccc([N+](=O)[O-])cc1 71.7%
COc1ccc(CNC(=O)COC(=O)C2=Cc3ccccc3OC2)cc1 43.4%
N=C1C(c2nc3ccccc3[nH]2)=C(O)CN1NC(=O)c1c[nH]c2ccccc12 41.7%
CCCOc1ccc(-c2c(C(=O)N/N=C/c3ccco3)nnn2-c2nonc2N)cc1 74.1%
COc1ccc(CCNCc2c(-c3ccccc3)n(C)c3ccccc23)cc1 37.6%
O=C(NCCc1ccccc1)/C(=C\c1ccc([N+](=O)[O-])cc1)NC(=O)c1ccccc1 50.3%
COc1ccc(NS(=O)(=O)c2ccc(NC(=S)NC(=O)CC(C)C)cc2)cc1 42.2%
CC(Oc1ccc2ccccc2c1)C(=O)NNC(=S)NC(=O)c1ccco1 (stereo not drawn) 98.9%
Cc1ccc(O)c(NC(=S)NC(=O)COc2ccc(Br)cc2)c1 108%
CCCCCc1c(Cc2ccccc2)ncn1CCc1ccccc1OC 62.8%
c1ccc2c(c1)OCC(CNc1ncnc3nc[nH]c13)O2 (stereo not drawn) 225%
CCC(C(=O)Nc1ccc(C(C)C)cc1)c1ccccc1 (stereo not drawn) 95.2%
Cc1c(CNCCc2ccccc2)c(C(=O)O)c(C)n1-c1ccccc1 78.1%
CCCc1cc(C(=O)Nc2ccc(C(=O)OC)cc2)cs1 42.9%
COC(=O)c1[nH]c2cccc(C)c2c1NC(=O)CN1CCCc2ccccc21 38.2%
